# Results taken from ChEMBL document CHEMBL1136894, “New antituberculotics originated from salicylanilides with promising in vitro activity against atypical mycobacterial strains” (Bioorg Med Chem, 2009).
# How the values were obtained:
# Mycobacterium avium [1] = assay: Antimycobacterial activity against Mycobacterium avium CNCTC My 330/88 after 21 days; type: functional; details: CNCTC My 330/88, 504 h
# Method in brief: (§1)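 Broth dilution in Sula semisynthetic medium, compounds added as DMSO solutions at 250, 125, 62, 32, 16, 8, 4, 2 and 1. Strains came from the Czech National Collection of Type Cultures; the M. tuberculosis inoculum was diluted 10^-3. Cultures were incubated at 37 °C, and MIC was read after 7, 14 and 21 days.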
# Mycobacterium kansasii [2] = assay: Antimycobacterial activity against Mycobacterium kansasii CNCTC My 235/80 after 14 days; type: functional; details: CNCTC My 235/80, 336 h
# Method in brief: (§2)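 Compounds were added as DMSO solutions to Sula semisynthetic medium at 250, 125, 62, 32, 16, 8, 4, 2 and 1 µmol/L. Two M. kansasii strains were used: CNCTC My 235/80 and clinical isolate 6509/96, each with strain dilution 10^-4. Incubation was at 37 °C, and MIC was read at 7, 14 and 21 days.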
# Mycobacterium kansasii [3] = assay: Antimycobacterial activity against Mycobacterium kansasii CNCTC My 235/80 after 7 days; type: functional; details: CNCTC My 235/80, 168 h; method in brief: as §2
# Mycobacterium kansasii [4] = assay: Antimycobacterial activity against Mycobacterium kansasii isolate 6509/96 after 21 days; type: functional; details: isolate 6509/96, 504 h; method in brief: as §2
# [5] = Stability assessed as half life in phosphate buffer at pH 5.5 by UV-visible spectroscopy; type: physicochemical
# Method in brief: (§3)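 Compound in methanolic solution (10 or 20 µL) was added to tempered 7 × 10^-2 M phosphate buffer (2 mL) at pH 7.4 or 5.5, 37 °C. The absorbance decrease at 224 nm was followed by UV/vis.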
# Mycobacterium kansasii [6] = assay: Antimycobacterial activity against Mycobacterium kansasii isolate 6509/96 after 14 days; type: functional; details: isolate 6509/96, 336 h; method in brief: as §2
# Mycobacterium kansasii [7] = assay: Antimycobacterial activity against Mycobacterium kansasii isolate 6509/96 after 7 days; type: functional; details: isolate 6509/96, 168 h; method in brief: as §2
# [8] = Selectivity index, ratio of EC50 for human HCT8 cells to MIC for Mycobacterium tuberculosis CNCTC My 331/88; type: functional, HCT-8
# Method in brief: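 SI is EC50 in HCT-8 cells divided by the M. tuberculosis MIC. HCT-8 cells were grown in EMEM with 5% FBS at 37 °C under 5% CO₂, trypsinised and seeded at 2 × 10⁵ cells/mL. After 24 h the medium was replaced with compound in DMSO. Controls were DMSO alone and 20% DMSO. Absorbance was read at 450 nm 4 h after reagent addition, in triplicate.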
# Mycobacterium kansasii [9] = assay: Antimycobacterial activity against Mycobacterium kansasii CNCTC My 235/80 after 21 days; type: functional; details: CNCTC My 235/80, 504 h; method in brief: as §2
# Mycobacterium avium [10] = assay: Antimycobacterial activity against Mycobacterium avium CNCTC My 330/88 after 14 days; type: functional; details: CNCTC My 330/88, 336 h; method in brief: as §1
# HCT-8 = assay: Cytotoxicity against human HCT8 cells after 72 hrs by XTT assay; type: functional, cell-based; details: HCT-8, 72 h
# Method in brief: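 HCT-8 cells were grown in EMEM with 5% FBS at 37 °C under 5% CO2. They were harvested with trypsin, seeded at 2 × 10^5 cells/mL and left 24 h. Medium was then replaced with compound in DMSO. DMSO-only wells served as the viability control and 20% DMSO as the cytotoxic control. Reagent was added for 4 h and absorbance read at 450 nm. Triplicates; EC50 reported.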
# [11] = Lipophilicity, log K by HPLC; type: physicochemical
# Method in brief: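 Capacity factors k were measured by RP-HPLC and log k was calculated from them.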
# [12] = Stability assessed as half life in phosphate buffer at pH 7.4 by UV-visible spectroscopy; type: physicochemical; method in brief: as §3
# [13] = system: Mycobacterium tuberculosis; assay: Antimycobacterial activity against Mycobacterium tuberculosis CNCTC My 331/88 after 21 days; type: functional; details: CNCTC My 331/88, 504 h; method in brief: as §1
# [14] = system: Mycobacterium tuberculosis; assay: Antimycobacterial activity against Mycobacterium tuberculosis CNCTC My 331/88 after 14 days; type: functional; details: CNCTC My 331/88, 336 h; method in brief: as §1
SMILES,MIC (Mycobacterium avium [1]),MIC (Mycobacterium kansasii [2]),MIC (Mycobacterium kansasii [3]),MIC (Mycobacterium kansasii [4]),half-life [5],MIC (Mycobacterium kansasii [6]),MIC (Mycobacterium kansasii [7]),Ratio [8],MIC (Mycobacterium kansasii [9]),MIC (Mycobacterium avium [10]),EC50 (HCT-8),log K [11],half-life [12],MIC [13],MIC [14]
CC(C)[C@@H](NC(=O)OCc1ccccc1)C(=O)Oc1ccc(Cl)cc1C(=O)Nc1ccc(Br)cc1,16 µM,8 µM,4 µM,8 µM,14.8 min,8 µM,8 µM,33.35,8 µM,16 µM,121 µM,0.9805,15 min,4 µM,2 µM
CC(C)[C@@H](NC(=O)OCc1ccccc1)C(=O)Oc1cc(Cl)ccc1C(=O)Nc1ccc(Cl)cc1,16 µM,8 µM,4 µM,8 µM,20.3 min,8 µM,4 µM,13.75,8 µM,8 µM,107 µM,0.8816,20.4 min,4 µM,4 µM
O=C(N[C@H](Cc1ccccc1)C(=O)Oc1ccc(Cl)cc1C(=O)Nc1ccc(Br)cc1)OCc1ccccc1,16 µM,4 µM,2 µM,8 µM,32.5 min,8 µM,8 µM,10.61,4 µM,8 µM,35.5 µM,1.1267,34.3 min,4 µM,2 µM
O=C(N[C@H](Cc1ccccc1)C(=O)Oc1cc(Cl)ccc1C(=O)Nc1ccc(Cl)cc1)OCc1ccccc1,8 µM,8 µM,4 µM,8 µM,17.9 min,8 µM,4 µM,26.05,8 µM,8 µM,104 µM,1.0315,22.1 min,4 µM,4 µM
CC(C)[C@H](NC(=O)OCc1ccccc1)C(=O)Oc1ccc(Cl)cc1C(=O)Nc1ccc(Br)cc1,16 µM,8 µM,4 µM,8 µM,14.3 min,8 µM,8 µM,16.74,8 µM,8 µM,122 µM,0.9803,14.8 min,4 µM,4 µM
O=C(N[C@@H](Cc1ccccc1)C(=O)Oc1cc(Cl)ccc1C(=O)Nc1ccc(Cl)cc1)OCc1ccccc1,8 µM,8 µM,4 µM,8 µM,21.9 min,8 µM,4 µM,20.73,8 µM,8 µM,82.9 µM,1.0304,25.3 min,4 µM,4 µM
C[C@@H](NC(=O)OCc1ccccc1)C(=O)Oc1ccc(Cl)cc1C(=O)Nc1ccc(Cl)cc1,16 µM,16 µM,8 µM,16 µM,,8 µM,8 µM,,16 µM,16 µM,,0.7294,,4 µM,4 µM
